Results on one molecule are retold here after ChEMBL document CHEMBL2057168, “(1aR,5aR)1a,3,5,5a-Tetrahydro-1H-2,3-diaza-cyclopropa[a]pentalene-4-carboxylic acid (MK-1903): a potent GPR109a agonist that lowers free fatty acids in humans” (J Med Chem, 2012).

The source made the active and inactive calls. No cut-off for these calls is given here.

Series [1] can be described thus: Tmax in human at 150 mg, po BID administered on day 1 followed by 2-day wash out period after which dosing continued up to day 11 measured on day 1. The following applies: in vivo. It counts as ADME, organism-based. The essentials:
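Double-blind, placebo-controlled, randomized multiple oral dose study in healthy male volunteers (cohorts of eight; six active, two placebo). Dose given on day 1, then a two-day washout, then dosing days 4–11; for the QD arm, subjects were titrated over days 1–4. Venous plasma sampled predose and 0.5, 1, 1.5, 2, 4, 6, 8, 10, 12 h postdose on days 1, 4 and 11. Tmax reported as median (min–max).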

For series [2], the system named is Homo sapiens. The series can be described thus: Antidyslipedic activity in human assessed as decrease in free fatty acid level at 50 to 200 mg, po administered as a single dose measured up to 8 hrs relative to placebo control. It counts as functional, organism-based.
A short description of series [3]: Terminal half life in mouse. It counts as ADME, organism-based. The conditions noted are these: in vivo, read-out: beta t1/2 (converted).
Series [4] is described as follows: Cmin in human at titreated dose from day 1 to 4 followed by 200 mg, po QD administered up to day 11 measured on day 4 at 12 hrs. The following applies: in vivo, read-out: Cmin. It counts as ADME, organism-based. The method, boiled down:
(§1)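 Healthy male volunteers took part in a double-blind, randomized, placebo-controlled dose-escalation study, with cohorts of 8 (6 on drug, 2 on placebo). Each subject got an oral dose on day 1, then a 2-day washout, then dosing on days 4–11. The 200 mg qd group was titrated over days 1–4. Venous plasma was sampled predose and 0.5–12 h postdose on days 1, 4 and 11, and predose on days 5–10 for troughs.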

A short description of series [5]: Oral bioavailability in mouse. The conditions noted are these: in vivo. It counts as ADME, organism-based.
The nature of series [6]: AUC (0 to 8 hrs) in human at 150 mg, po TID administered on day 1 followed by 2-days wash out period after which dosing continued up to day 11 measured on day 1. Also on record: time < 8 hr, dose 150 mg, route oral. The following applies: plasma. It counts as ADME, organism-based. The essentials: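 Healthy male volunteers, double-blind placebo-controlled randomized dose escalation; cohorts of eight (six active, two placebo). Oral dose on day 1, two-day washout, then dosing days 4–11. Venous blood predose and 0.5, 1, 1.5, 2, 4, 6, 8, 10, 12 h postdose on days 1, 4 and 11 for plasma drug; dosing interval (τ) 12 h for BID, 8 h for TID; Ctrough taken at end of interval.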

A short description of series [7]: Apparent half life in human at 50 mg, po BID administered on day 1 followed by 2-day wash out period after which dosing continued up to day 11 measured on day 11. It counts as ADME, organism-based. The conditions noted are these: in vivo, read-out: t1/2(app) (converted). The method, boiled down:
(§2)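 Double-blind, placebo-controlled, randomized dose-escalation study in healthy male volunteers, six cohorts of eight (six active, two placebo). Oral dose on day 1, two-day washout, then dosing days 4–11; the 200 mg qd cohort was titrated over days 1–4. Venous blood taken predose and at 0.5–12 h on days 1, 4 and 11; plasma drug measured. τ 12 h (bid), 24 h (qd), 8 h (tid), 6 h (qid).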

Series [8] can be described thus: Cmax in human at 50 mg, po BID administered on day 1 followed by 2-day wash out period after which dosing continued up to day 11 measured on day 1. It counts as ADME, organism-based. Also on record: dose 50 mg, route oral. The conditions noted are these: in vivo. The essentials:
as §1

Another series has as its system Rattus norvegicus. The series can be described thus: Antidyslipedic activity in fasted Sprague-Dawley rat assessed as decrease in free fatty acid level at 0.01 to 100 mg/kg, po by NEFA C-free fatty acid assay. Also on record: scale not given: the % may be the effect or the level left. It counts as functional. The following applies: dose mg/kg 0.01-100. The essentials:
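Male Sprague-Dawley rats fasted, compound by oral gavage, serial plasma sampling after dosing for free fatty acids over a time course; vehicle-dosed control group.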

Series [9] in a line: AUC (0 to 12 hrs) in human at 150 mg, po BID administered on day 1 followed by 2-day wash out period after which dosing continued up to day 11 measured on day 11. It counts as ADME, organism-based. Also on record: dose 150 mg, time < 12 hr, route oral. The following applies: plasma. The essentials:
as §2

In series [10] the test system is Homo sapiens. Description: Antidyslipidemic activity in human assessed as decrease in free fatty acid level titreated po dose administered from day 1 to 4 followed by 200 mg, po QD administered up to day 11 measured on day 4 and 11. It counts as functional, organism-based. The method, boiled down:
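Healthy male volunteers in a randomized, double-blind, placebo-controlled multiple-dose study, six active and two placebo subjects per cohort. Oral dosing on day 1, two-day washout, then days 4–11, with titration over days 1–4 for the qd arm.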

Series [11] is described as follows: Drug excretion in human urine assessed as unchanged drug at 50 to 150 mg, po BID in administered on day 1 followed by 2-days wash out period after which dosing continued up to day 11. The following applies: read-out: Ae. It counts as ADME, organism-based.

The term Tmax denotes the time from dosing to the highest level. Usually bioavailability stands for dose-corrected exposure relative to a reference, in per cent. The term AUC denotes concentration integrated over time. In general, Cmax refers to the maximum level reached in the sampled fluid or tissue.

On to `O=C(O)c1n[nH]c2c1C[C@H]1C[C@@H]21`, for which the Tmax in series [1] came out at 1.25 h. For the same molecule, the result with Homo sapiens [2] and in the series on Homo sapiens [10] was Active. Besides, the results for the half-life in series [3] and in series [7] were 8.7 h and 1.9 h, respectively. Also, the concentration at 12 h in series [4] came to 0.244 nM. Moreover, the bioavailability in series [5] amounted to 40%. The AUC at 8 h in series [6] is 0.102 µM·h. The molecule further displayed a peak concentration (Cmax) in [8] of 12.3 nM. In addition, the Activity in the series with Rattus norvegicus is listed as 90%. For the same molecule, the AUC at 12 h in series [9] worked out at 0.0788 µM·h. Also, in [11], the dose excreted is 70%.
